Source: ChEMBL document CHEMBL1125515, “DNA-directed alkylating agents. 5. Acridinecarboxamide derivatives of (1,2-diaminoethane)dichloroplatinum(II)” (J Med Chem, 1992)

Key:
[1] = In Vitro evaluation for the growth inhibition of Subline (P388/CP) Leukemia cell lines; type: functional, cell-based, Mus musculus
How it was run: (§1)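 Cells were continuously exposed to drug for 72 h in 96-well cultures. IC50 is the drug concentration (μM) inhibiting cell growth by 50%. Determinations were run in triplicate.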

Mus musculus [2] = test: Compound was treated in vivo for percent increase in life span of treated animals (optimal dose 65 mg/kg, ip) compared with P338/W bearing control animals; type: functional
P388 = test: In Vitro evaluation for the growth inhibition of Wildtype P388 Leukemia cell lines; type: functional, cell-based; conditions: Mus musculus; how it was run: as §1
Mus musculus [3] = test: Compound was treated in vivo for percent increase in life span of treated animals (optimal dose 100 mg/kg, ip) compared with […]/W bearing control animals; type: functional
[4] = In Vitro evaluation for the growth inhibition of Subline (P388/AMSA) Leukemia cell lines; type: functional, cell-based, Mus musculus; how it was run: as §1
Mus musculus [5] = test: Compound was treated in vivo for percent increase in life span of treated animals (optimal dose 30 mg/kg, ip) compared with […]/W bearing control animals; type: functional
Mus musculus [6] = test: Compound was treated in vivo for percent increase in life span of treated animals (optimal dose 5.3 mg/kg, ip) compared with P338/W bearing control animals; type: functional, organism-based; parameters: dose 5.3 mg/kg; conditions: at 5.3 mg/kg
Mus musculus [7] = test: Compound was treated in vivo for percent increase in life span of treated animals (optimal dose 5.5 mg/kg, ip) compared with P338/W bearing control animals; type: functional, organism-based; parameters: dose 5.5 mg/kg; conditions: at 5.5 mg/kg
Mus musculus [8] = test: Compound was treated in vivo for percent increase in life span of treated animals (optimal dose 45 mg/kg, ip) compared with […]/W bearing control animals; type: functional
Mus musculus [9] = test: Compound was treated in vivo for percent increase in life span of treated animals (optimal dose 13.3 mg/kg, ip) compared with […]/W bearing control animals; type: functional, organism-based; parameters: dose 13.3 mg/kg; conditions: at 13.3 mg/kg
Mus musculus [10] = test: Compound was treated in vivo for percent increase in life span of treated animals (optimal dose 13.3 mg/kg) compared with […]/CP bering control animals; type: functional, organism-based; parameters: dose 13.3 mg/kg; conditions: at 13.3 mg/kg
Mus musculus [11] = test: Compound was treated in vivo for percent increase in life span of treated animals (optimal dose 20 mg/kg, ip) compared with […]/W bearing control animals; type: functional

Molecule: Cl.NCCNCCCCCCNC(=O)c1cccc2c(N)c3ccccc3nc12
- IC50 ([1]; Mus musculus): 2300 nM
- Increase in life-span (Mus musculus [2]): <20%
- IC50 (P388): 5200 nM

Molecule: Cl.NCCNCCCNC(=O)c1ccc2nc3ccccc3cc2c1
- IC50 ([1]; Mus musculus): 4900 nM
- Increase in life-span (Mus musculus [3]): <20%
- IC50 (P388): 3800 nM

Molecule: Cl.NCCNCCCNC(=O)c1cccc2cc3ccccc3nc12
- IC50 ([4]; Mus musculus): 1600 nM
- IC50 ([1]; Mus musculus): 590 nM
- IC50 (P388): 740 nM
- Increase in life-span (Mus musculus [5]): 64%

Molecule: DICHLORO(ETHYLENEDIAMINE) PLATINUM (II) [listing 1 of 2 here]
- IC50 [1]: 1030 nM

Molecule: CISPLATIN [listing 1 of 2 here]
- IC50 [4]: 5500 nM
- IC50 [1]: 5300 nM

Molecule: Cl.NCCNCCCCCCNC(=O)c1ccc2nc3ccccc3cc2c1
- IC50 ([1]; Mus musculus): 3800 nM
- Increase in life-span (Mus musculus [3]): <20%
- IC50 (P388): 3600 nM

Molecule: CISPLATIN [listing 2 of 2 here]
- Increase in life-span (Mus musculus [6]): 120%
- Increase in life-span (Mus musculus [7]): < 20%

Molecule: Cl.NCCNCCCNC(=O)c1cccc2c(N)c3ccccc3nc12
- IC50 ([4]; Mus musculus): 870 nM
- IC50 ([1]; Mus musculus): 2600 nM
- Increase in life-span (Mus musculus [8]): 45%
- IC50 (P388): 3100 nM

Molecule: DICHLORO(ETHYLENEDIAMINE) PLATINUM (II) [listing 2 of 2 here]
- Increase in life-span (Mus musculus [9]): 70%
- Increase in life-span (Mus musculus [10]): < 20%

Molecule: Cl.NCCNCCCCCCNC(=O)c1cccc2cc3ccccc3nc12
- IC50 ([4]; Mus musculus): 1100 nM
- IC50 ([1]; Mus musculus): 350 nM
- Increase in life-span (Mus musculus [11]): 23%
- IC50 (P388): 510 nM
